# Compound activity: PubChem, several laboratories
# NR3A LBD binder: modulates the human NR3A ligand-binding domain. NR3A LBD differential scanning fluorimetry, Tm shift; 0% = protein alone, 100% = glycine-bound protein. Tm shift relative to glycine control, % at 25 µM. 340,000 tested, 2.5% active. AID 1259313;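 active = melting temperature shift of at least 10% of the positive control shift, at one fixed dose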
# Beta cell apopt: beta cell apoptosis inhibition; INS-1E cytokine-induced death, ATP luminescence, 48 h; percent of positive-control rescue, neutral wells zero; 300,000 tested, 0.8% active; AID 435005; protection from apoptosis, % (no concentration beside the values);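 active = Every replicate reaches about 75%, or at least half do and their mean reaches it too, limit read from the data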;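 also: 0% = cytokine-treated negative control wells and 100% = positive control rescue; higher means more ATP so stronger rescue from cytokine killing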
# T cruzi repl: T. cruzi replication inhibition; T. cruzi beta-gal in NIH3T3, luminescence, 90 h; inhibition, % (no concentration beside the values); 300,000 tested, 1.4% active;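 active = mean inhibition across valid replicates above about 55%, limit read from the data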;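 also: signal also drops with host cell toxicity which is not excluded here; 0% = plate median of DMSO wells and 100% = zero luminescence signal; higher percent means less beta-gal luminescence so fewer parasites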
#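 Incubation – ≥90 h infection period, 3 h prior cell attachment · System – NIH/3T3 fibroblasts plus reporter T. cruzi · Doses – compound pinned at 50 nL/well, DMSO · Read-out basis – percent inhibition of parasite-derived β-gal signal · Signal – luminescent β-galactosidase signal after 60 min lysis · Also added – 5000 T. cruzi trypomastigotes/well · Medium – Low-serum DMEM with 2% FBS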
# PREPL inh: inhibitors of human prolyl oligopeptidase-like enzyme PREPL | Q4J6C6 | recombinant PREPL, fluorescence polarization activity-based probe | inhibition, % at 5.96 µM | 320,000 tested, 0.68% active; in the data active = inhibition above about 43%;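 also: 0% = enzyme with DMSO and 100% = wells lacking enzyme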
# CHOP inhibitor: blocks CHOP induction under ER stress; CHO-K1 CHOP-promoter luciferase, tunicamycin-induced, 15-18 h; inhibition, % at 10 µM; 220,000 tested, 3.8% active; AID 2732;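 active = compounds that reduced the stress-induced luciferase reporter signal by more than about 70% of percent inhibition, limit read from the data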;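 also: 0% = tunicamycin plus vehicle and 100% = wells without tunicamycin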
# CSC inhib: cancer stem cell inhibition. cancer stem cell-like cells viability, luminescence. inhibition, % at 7.5 µM. 300,000 tested, 1.1% active. AID 2717; in the data active = inhibition above about 75%; tested in HMLE shEcad cells
# Active calls of the source: *; x = not tested or not shown. Only some compounds are listed: those with a hit (about 6.7% of all), similar ones and a draw of the others.
SMILES,NR3A LBD binder,Beta cell apopt,T cruzi repl,PREPL inh,CHOP inhibitor,CSC inhib
O=C(c1cccc(F)c1)N1CCN=C1SCc1cccnc1,-4,x,4,-2,86*,-10
O=C(Nc1nc2cc(Cl)ccc2s1)C1CCCN(S(=O)(=O)c2cccc3cccnc23)C1 (centres undefined),0,-7,28,6,75*,38
Cc1nc2ccc([N+](=O)[O-])cc2c(=O)n1Cc1ccc([N+](=O)[O-])cc1,2,3,34,17,x,-9
Cc1ccccc1NS(=O)(=O)c1c(C(=O)N2CCCCCC2)c(C)n(C)c1C,-3,0,6,3,x,-12
O=C(CN(Cc1ccc(Cl)cc1)C(=O)CNS(=O)(=O)c1ccccc1)NCC1CCCO1 (centres undefined),1,-3,-4,11,x,3
Cc1cc(C)c2sc(N)nc2c1,-1,-2,x,10,-5,-7
CCCCC(CC)CN=C(N)NC(N)=NCCCCCCN=C(N)NC(N)=NCC(CC)CCCC (centres undefined),3,114*,x,37,x,103*
Cc1cccc2cc(CN(Cc3cccnc3)C(=O)c3ccccc3F)c(Cl)nc12,0,-2,61*,9,21,-5
CC1CCN(S(=O)(=O)CCNC(=O)c2ccc3c(c2)OCO3)CC1,1,-2,-4,13,x,x
NC(=O)c1ccc(NC(=O)COC(=O)CCCc2c[nH]c3ccccc23)cc1,10*,1,-24,-36,14,-6
O=C(Nc1ccc(C(=O)Nc2ccccc2Cl)cc1)c1cccnc1,5,99*,x,x,x,-7
Cc1cc(NS(=O)(=O)c2ccc(NC(=O)Nc3cccc(Cl)c3)cc2)no1,21*,-4,5,-8,-53,-5
CSCCC(NS(=O)(=O)c1ccc(Cl)cc1)C(=O)OCC(=O)N(C(C)C)C(C)C (centres undefined),2,0,-7,18,52,-8
c1ccc(-c2cn3nc4c(nc3n2)CCCC4)cc1,0,6,-3,10,64,11
Cc1cc(C)cc(NC(=O)CN2CCC(C(=O)c3ccccc3)CC2)c1,-2,-8,15,-11,x,16
CCCCN(CCCC)S(=O)(=O)c1ccc(NC(=O)Cc2cccs2)cc1,6,-7,19,-7,82*,47
C=CCn1c(SCc2c(C)noc2C)nc2sc3c(c2c1=O)CCCC3,-1,21,1,16,83*,48
CCOc1ccc(S(=O)(=O)N(CC(=O)N/N=C/c2cccs2)c2ccc(C)cc2)cc1,-3,7,-5,-76,76*,27
Cc1cc(=O)n2nc(N3CCC(C(=O)NCC(C)c4ccccc4)CC3)sc2n1 (centres undefined),10*,-1,9,17,x,-7
Nc1nc(CN2CCN(c3cccc(Cl)c3)CC2)nc(N2CCCc3ccccc32)n1,-4,-6,-17,14,88*,-15
Cc1ccc(NC(=O)CN(C)CC(=O)Nc2ccc(N3CCOCC3)cc2)c(C)c1,0,-1,2,54*,-35,x
COc1ccccc1-c1cc(C(=O)NC2CCN(C)CC2)c2ccc(Cl)c(C)c2n1,1,112*,59*,-2,x,108*
COc1ccc(C(=O)OC(C)C(=O)NCC2CCCCC2)cc1S(=O)(=O)N1CCOCC1 (centres undefined),0,0,x,-3,x,-5
Cc1ccc(NC(=O)C(Cc2ccccc2)N2C(=O)C3C4CCC(C4)C3C2=O)cc1Cl (centres undefined),-1,6,78*,-2,18,-6
COc1cccc2c1cc1c(=O)n(CC(=O)NCCCN3CCCCC3)nc(C)n12,3,-11,-16,0,x,-1
SMILES,NR3A LBD binder,Beta cell apopt,T cruzi repl,PREPL inh,CHOP inhibitor,CSC inhib
O=C(CCNS(=O)(=O)c1ccc2ccccc2c1)NCCOc1ccccc1,0,x,x,x,x,x
Fc1ccc(-c2csc(-c3ccncc3)n2)cc1,26*,-7,32,-3,-7,5
Cc1ccc(NC(=O)CCn2c(=S)oc3ccccc32)cc1F,-3,-7,2,3,x,-9
BrC(=C\c1ccccc1)/C=N/Nc1ccc2nncn2n1,5,0,-17,21,12,-4
CC(C)COC(=O)N1CCN(S(=O)(=O)c2ccc3c(c2)CCC3)CC1,2,-1,x,-4,x,x
FC(F)(F)c1cccc(-c2ccc(/C=N/Nc3nncc(-c4ccccc4)n3)o2)c1,-6,1,20,1,65,-4
